Legend:
[1] = test system: Spleen; assay: Drug concentration in female albino rat spleen assessed as radioactivity per gram of tissue at 20 mg/kg administered as single dose via gastric gavage measured after 24 hrs by autoradiographic analysis; assay type: ADME, organism-based; set-up: dose 20 mg/kg, dosed compound name [14C]Sunitinib; details: in vivo, po
[2] = Drug concentration in male albino rat skeletal muscle assessed as radioactivity per gram of tissue at 20 mg/kg administered as single dose via gastric gavage measured after 6 hrs by autoradiographic analysis; assay type: ADME, organism-based; set-up: dose 20 mg/kg, dosed compound name [14C]Sunitinib; details: in vivo, po
[3] = Drug concentration in female Lister Hooded pigmented rat salivary gland assessed as radioactivity per gram of tissue at 20 mg/kg administered as single dose via gastric gavage measured after 24 hrs by autoradiographic analysis; assay type: ADME, organism-based; set-up: dose 20 mg/kg, dosed compound name [14C]Sunitinib; details: in vivo, po
How it was run: (§1)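 Lister Hooded (pigmented) rats, ca 7-8 weeks old, acclimated 7 days, given [14C]sunitinib L-malate by gastric gavage at 20 mg/kg (15 mg freebase/kg, 100 µCi/kg). One male and one female killed by CO2 at 24, 72, 168 and 336 h. Carcasses frozen in solid CO2/hexane and embedded in frozen cellulose. 30 µm sagittal cryosections were freeze-dried. Tissue radioactivity measured by quantitative whole-body autoradiography against calibration standards, with background subtracted.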

[4] = test system: Zone of skin; assay: Drug concentration in male Lister Hooded pigmented rat abdomen skin assessed as radioactivity per gram of tissue at 20 mg/kg administered as single dose via gastric gavage measured after 336 hrs by autoradiographic analysis; assay type: ADME, organism-based; set-up: dose 20 mg/kg, dosed compound name [14C]Sunitinib; details: in vivo, po
[5] = Drug concentration in male Lister Hooded pigmented rat salivary gland assessed as radioactivity per gram of tissue at 20 mg/kg administered as single dose via gastric gavage measured after 24 hrs by autoradiographic analysis; assay type: ADME, organism-based; set-up: dose 20 mg/kg, dosed compound name [14C]Sunitinib; details: in vivo, po
[6] = test system: Brain; assay: Drug concentration in female albino rat brain assessed as radioactivity per gram of tissue at 20 mg/kg administered as single dose via gastric gavage measured after 6 hrs by autoradiographic analysis; assay type: ADME, organism-based; set-up: dose 20 mg/kg, dosed compound name [14C]Sunitinib; details: in vivo, po
How it was run: (§2)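 Sprague Dawley (albino) rats, ca 7-8 weeks old, received a single gastric-gavage dose of [14C]sunitinib L-malate at 20 mg/kg (15 mg freebase/kg, 100 µCi/kg). One animal per sex killed by CO2 at 3, 6, 24, 72 and 168 h, then frozen in CO2/hexane. 30 µm sagittal sections were cut and freeze-dried. Radioactivity per gram quantified by whole-body autoradiography using regression against standards. LOQ 0.04–0.06 µg freebase equiv/g.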

[7] = test system: Liver; assay: Drug concentration in female albino rat liver assessed as radioactivity per gram of tissue at 20 mg/kg administered as single dose via gastric gavage measured after 72 hrs by autoradiographic analysis; assay type: ADME, organism-based; set-up: dose 20 mg/kg, dosed compound name [14C]Sunitinib; details: in vivo, po
How it was run: (§3)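 Sprague Dawley albino rats, ca 7-8 weeks old, dosed once by gastric gavage with [14C]sunitinib L-malate (15 mg freebase/kg, 100 µCi/kg). One male and one female killed by CO2 at 3, 6, 24, 72 and 168 h. Carcasses frozen in solid CO2/hexane, embedded and cut into 30 µm sagittal sections, then freeze-dried. Radioactivity quantified by whole-body autoradiography against standards by regression, background subtracted.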

[8] = test system: Zone of skin; assay: Drug concentration in male Lister Hooded pigmented rat abdomen skin assessed as radioactivity per gram of tissue at 20 mg/kg administered as single dose via gastric gavage measured after 72 hrs by autoradiographic analysis; assay type: ADME, organism-based; set-up: dose 20 mg/kg, dosed compound name [14C]Sunitinib; details: in vivo, po
[9] = Drug concentration in female Lister Hooded pigmented rat bone marrow assessed as radioactivity per gram of tissue at 20 mg/kg administered as single dose via gastric gavage measured after 24 hrs by autoradiographic analysis; assay type: ADME, organism-based; set-up: dose 20 mg/kg, dosed compound name [14C]Sunitinib; details: in vivo, po; how it was run: as §1
[10] = test system: Stomach; assay: Drug concentration in female Lister Hooded pigmented rat stomach assessed as radioactivity per gram of tissue at 20 mg/kg administered as single dose via gastric gavage measured after 24 hrs by autoradiographic analysis; assay type: ADME, organism-based; set-up: dose 20 mg/kg, dosed compound name [14C]Sunitinib; details: in vivo, po; how it was run: as §1
[11] = Drug concentration in female albino rat bladder assessed as radioactivity per gram of tissue at 20 mg/kg administered as single dose via gastric gavage measured after 72 hrs by autoradiographic analysis; assay type: ADME, organism-based, Urinary bladder; set-up: dose 20 mg/kg, dosed compound name [14C]Sunitinib; details: in vivo, po; how it was run: as §2
[12] = Drug recovery in feces of female Sprague-Dawley rat at 15 mg/kg, po administered as single dose during 0 to 72 hrs by liquid scintillation counting; assay type: ADME, organism-based; set-up: dose 15 mg/kg, dosed compound name [14C]Sunitinib, route oral; details: in vivo
[13] = Drug concentration in male albino rat uveal tract assessed as radioactivity per gram of tissue at 20 mg/kg administered as single dose via gastric gavage measured after 6 hrs by autoradiographic analysis; assay type: ADME, organism-based; set-up: dose 20 mg/kg, dosed compound name [14C]Sunitinib; details: in vivo, po
[14] = Drug concentration in female albino rat eye assessed as radioactivity per gram of tissue at 20 mg/kg administered as single dose via gastric gavage measured after 6 hrs by autoradiographic analysis; assay type: ADME, organism-based; set-up: dose 20 mg/kg, dosed compound name [14C]Sunitinib; details: in vivo, po; how it was run: as §3
[15] = Drug concentration in female albino rat bone marrow assessed as radioactivity per gram of tissue at 20 mg/kg administered as single dose via gastric gavage measured after 24 hrs by autoradiographic analysis; assay type: ADME, organism-based; set-up: dose 20 mg/kg, dosed compound name [14C]Sunitinib; details: in vivo, po; how it was run: as §2
[16] = test system: Heart; assay: Drug concentration in female Lister Hooded pigmented rat heart assessed as radioactivity per gram of tissue at 20 mg/kg administered as single dose via gastric gavage measured after 24 hrs by autoradiographic analysis; assay type: ADME, organism-based; set-up: dose 20 mg/kg, dosed compound name [14C]Sunitinib; details: in vivo, po; how it was run: as §1
[17] = test system: Small intestine; assay: Drug concentration in male Lister Hooded pigmented rat small intestine assessed as radioactivity per gram of tissue at 20 mg/kg administered as single dose via gastric gavage measured after 24 hrs by autoradiographic analysis; assay type: ADME, organism-based; set-up: dose 20 mg/kg, dosed compound name [14C]Sunitinib; details: in vivo, po
[18] = test system: Kidney; assay: Drug concentration in female albino rat kidney assessed as radioactivity per gram of tissue at 20 mg/kg administered as single dose via gastric gavage measured after 72 hrs by autoradiographic analysis; assay type: ADME, organism-based; set-up: dose 20 mg/kg, dosed compound name [14C]Sunitinib; details: in vivo, po; how it was run: as §3
[19] = Drug concentration in male albino rat thyroid gland assessed as radioactivity per gram of tissue at 20 mg/kg administered as single dose via gastric gavage measured after 6 hrs by autoradiographic analysis; assay type: ADME, organism-based; set-up: dose 20 mg/kg, dosed compound name [14C]Sunitinib; details: in vivo, po
[20] = Drug concentration in male Lister Hooded pigmented rat uveal tract assessed as radioactivity per gram of tissue at 20 mg/kg administered as single dose via gastric gavage measured after 24 hrs by autoradiographic analysis; assay type: ADME, organism-based; set-up: dose 20 mg/kg, dosed compound name [14C]Sunitinib; details: in vivo, po
[21] = Drug concentration in male Lister Hooded pigmented rat eye assessed as radioactivity per gram of tissue at 20 mg/kg administered as single dose via gastric gavage measured after 24 hrs by autoradiographic analysis; assay type: ADME, organism-based; set-up: dose 20 mg/kg, dosed compound name [14C]Sunitinib; details: in vivo, po
[22] = test system: Heart; assay: Drug concentration in female albino rat heart assessed as radioactivity per gram of tissue at 20 mg/kg administered as single dose via gastric gavage measured after 24 hrs by autoradiographic analysis; assay type: ADME, organism-based; set-up: dose 20 mg/kg, dosed compound name [14C]Sunitinib; details: in vivo, po; how it was run: as §3
[23] = test system: Stomach; assay: Drug concentration in female albino rat stomach assessed as radioactivity per gram of tissue at 20 mg/kg administered as single dose via gastric gavage measured after 24 hrs by autoradiographic analysis; assay type: ADME, organism-based; set-up: dose 20 mg/kg, dosed compound name [14C]Sunitinib; details: in vivo, po
[24] = test system: Thymus; assay: Drug concentration in female Lister Hooded pigmented rat thymus assessed as radioactivity per gram of tissue at 20 mg/kg administered as single dose via gastric gavage measured after 24 hrs by autoradiographic analysis; assay type: ADME, organism-based; set-up: dose 20 mg/kg, dosed compound name [14C]Sunitinib; details: in vivo, po; how it was run: as §1
[25] = test system: Rattus norvegicus; assay: Drug recovery in cage residue of female Sprague-Dawley rat at 5 mg/kg, iv administered as single dose during 0 to 72 hrs by liquid scintillation counting; assay type: ADME, organism-based; set-up: dose 5 mg/kg, dosed compound name [14C]Sunitinib, route intravenous; details: in vivo
[26] = test system: Spleen; assay: Drug concentration in male albino rat spleen assessed as radioactivity per gram of tissue at 20 mg/kg administered as single dose via gastric gavage measured after 3 hrs by autoradiographic analysis; assay type: ADME, organism-based; set-up: dose 20 mg/kg, dosed compound name [14C]Sunitinib; details: in vivo, po
[27] = test system: Small intestine; assay: Drug concentration in male albino rat small intestine assessed as radioactivity per gram of tissue at 20 mg/kg administered as single dose via gastric gavage measured after 24 hrs by autoradiographic analysis; assay type: ADME, organism-based; set-up: dose 20 mg/kg, dosed compound name [14C]Sunitinib; details: in vivo, po
[28] = test system: Harderian gland; assay: Drug concentration in female albino rat harderian gland assessed as radioactivity per gram of tissue at 20 mg/kg administered as single dose via gastric gavage measured after 6 hrs by autoradiographic analysis; assay type: ADME, organism-based; set-up: dose 20 mg/kg, dosed compound name [14C]Sunitinib; details: in vivo, po; how it was run: as §3

CCN(CC)CCNC(=O)c1c(C)[nH]c(/[14CH]=C2\C(=O)Nc3ccc(F)cc32)c1C.O=C(O)C[C@H](O)C(=O)O
Radiolabel recovery [1]: 4.42 ugequiv | Radiolabel recovery [2]: 2.3 ugequiv | Radiolabel recovery [3]: 1.66 ugequiv | Radiolabel recovery [4]: 0.3 ugequiv | Radiolabel recovery [5]: 3.52 ugequiv | Radiolabel recovery [6]: 0.43 ugequiv | Radiolabel recovery [7]: 0.37 ugequiv | Radiolabel recovery [8]: 0.64 ugequiv | Radiolabel recovery [9]: 0.74 ugequiv | Radiolabel recovery [10]: 0.64 ugequiv | Radiolabel recovery [11]: 0.14 ugequiv | Radiolabel recovery [12]: 71.1% | Radiolabel recovery [13]: 5.08 ugequiv | Radiolabel recovery [14]: 1.18 ugequiv | Radiolabel recovery [15]: 1.21 ugequiv | Radiolabel recovery [16]: 0.47 ugequiv | Radiolabel recovery [17]: 0.82 ugequiv | Radiolabel recovery [18]: 0.39 ugequiv | Radiolabel recovery [19]: 18.76 ugequiv | Radiolabel recovery [20]: 18.79 ugequiv | Radiolabel recovery [21]: 7.8 ugequiv | Radiolabel recovery [22]: 0.73 ugequiv | Radiolabel recovery [23]: 1.21 ugequiv | Radiolabel recovery [24]: 0.88 ugequiv | Radiolabel recovery [25]: 1.1% | Radiolabel recovery [26]: 20.52 ugequiv | Radiolabel recovery [27]: 1.55 ugequiv | Radiolabel recovery [28]: 14.12 ugequiv

Reference: ChEMBL document CHEMBL3525900, “Pharmacokinetics, distribution, and metabolism of [14C]sunitinib in rats, monkeys, and humans” (Drug Metab Dispos, 2012)
